# Active and inactive are the calls of the source. The rule behind the calls is not given here.
# Target: T1, Alpha-2A adrenergic receptor (Homo sapiens) (UniProt P08913)
# T1 sequence (whole entry): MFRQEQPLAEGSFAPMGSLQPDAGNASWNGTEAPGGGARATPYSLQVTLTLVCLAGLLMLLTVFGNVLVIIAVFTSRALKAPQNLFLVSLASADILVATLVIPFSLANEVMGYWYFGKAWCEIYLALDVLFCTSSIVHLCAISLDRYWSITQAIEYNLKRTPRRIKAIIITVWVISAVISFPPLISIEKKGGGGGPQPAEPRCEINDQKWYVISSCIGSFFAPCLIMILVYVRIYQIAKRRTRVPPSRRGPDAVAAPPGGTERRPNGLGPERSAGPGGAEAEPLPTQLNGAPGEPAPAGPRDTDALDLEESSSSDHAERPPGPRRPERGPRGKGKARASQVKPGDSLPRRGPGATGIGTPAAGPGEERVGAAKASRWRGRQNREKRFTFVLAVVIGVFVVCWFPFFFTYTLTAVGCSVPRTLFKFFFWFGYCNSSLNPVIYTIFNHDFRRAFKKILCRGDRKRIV
# Assay: Antagonist activity at human alpha2A adrenoceptor expressed in CHO cells assessed as effect on agonist-induced extracellular acidification by microphysiometry
# Format: functional, cell-based
# Details: not given
# Outline: (§1)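 CHO cells stably expressing one human α2-AR subtype were run on the Cytosensor microphysiometer with bicarbonate-free DMEM perfusion. […] Kb = M/(concentration ratio − 1), where the ratio is EC50 with antagonist over EC50 without. Reported as pKb, mean ± SEM of 3–6 experiments.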
row,Structure (SMILES),pKb
1,CC(Oc1ccccc1-c1cccc([N+](=O)[O-])c1)C1=NCCN1 (racemic),6.8
2,CC(Oc1ccccc1)C1=NCCN1 (racemic),7.01
3,CC(Oc1ccccc1-c1cccc(O)c1)C1=NCCN1 (racemic),6.2
4,C=CCc1ccccc1O[C@@H](C)C1=NCCN1,7.8
5,C[C@@H](Oc1ccccc1-c1cccc([N+](=O)[O-])c1)C1=NCCN1,7.11

# Target: T2, Alpha-2B adrenergic receptor (Homo sapiens, UniProt P18089)
# T2 sequence (P18089 whole entry): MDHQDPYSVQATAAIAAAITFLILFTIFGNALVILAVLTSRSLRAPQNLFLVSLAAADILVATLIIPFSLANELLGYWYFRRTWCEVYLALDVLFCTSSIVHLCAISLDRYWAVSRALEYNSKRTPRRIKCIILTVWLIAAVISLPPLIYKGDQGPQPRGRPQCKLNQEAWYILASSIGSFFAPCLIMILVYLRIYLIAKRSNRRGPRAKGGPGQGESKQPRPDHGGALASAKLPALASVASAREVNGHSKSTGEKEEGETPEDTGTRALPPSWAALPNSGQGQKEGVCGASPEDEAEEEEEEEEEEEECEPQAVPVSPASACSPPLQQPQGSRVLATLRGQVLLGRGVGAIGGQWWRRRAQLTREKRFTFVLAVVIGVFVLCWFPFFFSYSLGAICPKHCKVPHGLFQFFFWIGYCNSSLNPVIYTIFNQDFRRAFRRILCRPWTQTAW
# Assay: Displacement of [3H]RX821002 from human alpha2B adrenoceptor expressed in CHO cells
# Format: cell-based
# Details: not given
# Outline: (§2)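 Buffer was Tris-Mg (50 mM Tris-HCl, 0.5 mM MgCl2, pH 7.5), competitor 10^-9 to 10^-4 M, 30 min at room temperature. Bound ligand was filtered and counted. Ki by nonlinear one- or two-site fit, reported as pKi.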
row,Structure (SMILES),Ki
1,C=CCc1ccccc1O[C@@H](C)C1=NCCN1,398 nM

# Target: T2, Alpha-2B adrenergic receptor
# Assay: Agonist activity at human alpha2B adrenoceptor expressed in CHO cells assessed as induction of extracellular acidification by microphysiometry
# Details: not given
row,Structure (SMILES),EC50
1,C=CCc1ccccc1O[C@@H](C)C1=NCCN1,1000 nM

# Target: T3, Alpha-2B adrenergic receptor (Homo sapiens) (UniProt P18089)
# T3 sequence (whole entry): T2 sequence (P18089 whole entry)
# Assay: Antagonist activity at human alpha2B adrenoceptor expressed in CHO cells assessed as effect on agonist-induced extracellular acidification by microphysiometry
# Format: functional, cell-based
# Details: not given
# Outline: as §1
row,Structure (SMILES),pKb
1,CC(Oc1ccccc1-c1cccc([N+](=O)[O-])c1)C1=NCCN1 (racemic),5.9
2,CC(Oc1ccccc1)C1=NCCN1 (racemic),6.2
3,C[C@@H](Oc1ccccc1-c1cccc([N+](=O)[O-])c1)C1=NCCN1,6.07

# Target: T4, Alpha-2C adrenergic receptor (Homo sapiens, UniProt P18825)
# T4 sequence (P18825 whole entry): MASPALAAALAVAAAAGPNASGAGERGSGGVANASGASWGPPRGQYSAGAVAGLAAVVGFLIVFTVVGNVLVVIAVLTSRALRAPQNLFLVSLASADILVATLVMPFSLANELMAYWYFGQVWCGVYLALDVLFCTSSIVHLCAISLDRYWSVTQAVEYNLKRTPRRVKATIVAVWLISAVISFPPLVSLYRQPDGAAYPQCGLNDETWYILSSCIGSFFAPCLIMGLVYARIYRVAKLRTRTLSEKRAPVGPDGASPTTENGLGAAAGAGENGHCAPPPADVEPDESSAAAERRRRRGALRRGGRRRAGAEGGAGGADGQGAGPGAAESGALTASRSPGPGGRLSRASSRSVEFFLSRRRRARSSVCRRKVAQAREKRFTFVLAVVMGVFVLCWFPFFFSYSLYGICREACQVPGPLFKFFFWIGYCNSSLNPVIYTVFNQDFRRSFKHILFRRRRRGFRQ
# Assay: Displacement of [3H]RX821002 from human Alpha-2C adrenoceptor expressed in CHO cells
# Format: cell-based
# Details: not given
# Outline: as §2
row,Structure (SMILES),Ki
1,C=CCc1ccccc1O[C@@H](C)C1=NCCN1,70.8 nM

# Target: T4, Alpha-2C adrenergic receptor
# Assay: Agonist activity at human Alpha-2C adrenoceptor expressed in CHO cells assessed as induction of extracellular acidification by microphysiometry
# Format: functional, cell-based
# Details: not given
# Outline: (§3)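 Cytosensor microphysiometry on CHO cells stably expressing one human α2-AR subtype, seeded at 3 × 10⁵ cells/cup and grown 24 h at 37 °C. Cells were perfused with bicarbonate-free DMEM and exposed to agonist for 4 min, with 30 min washes between exposures. The read-out is the change in acidification rate: peak after agonist minus the mean of three prior readings. Mean ± SEM, 3–6 experiments.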
row,Structure (SMILES),EC50
1,C=CCc1ccccc1O[C@@H](C)C1=NCCN1,25.1 nM

# Target: T5, Alpha-2C adrenergic receptor (Homo sapiens) (UniProt P18825)
# T5 sequence (whole entry): T4 sequence (P18825 whole entry)
# Assay: Agonist activity at human Alpha-2C adrenoceptor expressed in CHO cells assessed as induction of extracellular acidification by microphysiometry relative to (-)noradrenaline
# Format: functional, cell-based
# Details: not given
# Outline: as §3, with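 “readings. […]” for “readings.”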
row,Structure (SMILES),Intrinsic activity
1,Clc1cccc(Cl)c1NC1=NCCN1,0.6
2,C[C@@H](Oc1ccccc1-c1ccccc1)C1=NCCN1,0.7
3,CC(Oc1ccccc1-c1cccc([N+](=O)[O-])c1)C1=NCCN1 (racemic),0.6
4,CC(Oc1ccccc1-c1cccc(O)c1)C1=NCCN1 (racemic),1.15
5,CC(Oc1ccccc1-c1ccccc1)C1=NCCN1 (racemic),0.8
6,C=CCc1ccccc1O[C@@H](C)C1=NCCN1,0.9
7,C[C@H](Oc1ccccc1-c1ccccc1)C1=NCCN1,0.9
8,C[C@@H](Oc1ccccc1-c1cccc([N+](=O)[O-])c1)C1=NCCN1,0.8
9,CC(Oc1ccccc1-c1ccsc1)C1=NCCN1 (racemic),0.85

# Target: T5, Alpha-2C adrenergic receptor (Homo sapiens)
# Assay: Antagonist activity at human Alpha-2C adrenoceptor expressed in CHO cells assessed as effect on agonist-induced extracellular acidification by microphysiometry
# Format: functional, cell-based
# Details: not given
# Outline: as §1
row,Structure (SMILES),pKb
1,CC(Oc1ccccc1)C1=NCCN1 (racemic),6.85

# System: Mus musculus
# Assay: Enhancement of morphine-induced analgesic effect in CD1 mouse at 0.05 mg/kg, ip administered 15 mins before morphine dosing measured 30 to 240 mins post morphine challenge by radiant heat tail flick test
# Format: functional, organism-based
# Design: dose 0.05 mg/kg
# Details: not given
# Outline: (§4)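 Male CD-1 mice (25–35 g) received test agent 0.05 mg/kg ip or vehicle 15 min before morphine 5 mg/kg sc. Radiant-heat tail-flick to the lower third of the tail; baseline latency (2–3 s) is the mean of two trials. Latencies were read at 30, 60, 90, 120 and 240 min and expressed as %MPE. 7–8 mice per group, mean ± SEM.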
row,Structure (SMILES),Activity
1,C=CCc1ccccc1O[C@@H](C)C1=NCCN1,Active

# System: Mus musculus
# Assay: Analgesic effect in CD1 mouse at 0.05 mg/kg, ip by radiant heat tail flick test
# Format: functional, organism-based
# Design: dose 0.05 mg/kg
# Details: not given
# Outline: as §4
row,Structure (SMILES),Activity
1,C=CCc1ccccc1O[C@@H](C)C1=NCCN1,inactive

# System: Mus musculus
# Assay: Enhancement of morphine-induced analgesic effect in CD1 mouse at 0.05 mg/kg, ip administered 15 mins before morphine dosing measured 30 to 240 mins post morphine challenge in presence of Alpha-2C adrenergic receptor antagonist yohimbine by radiant heat tail flick test
# Format: functional, organism-based
# Design: dose 0.05 mg/kg
# Details: not given
# Outline: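 Male CD-1 mice got yohimbine 1.250 mg/kg ip 15 min before test agent (0.05 mg/kg ip). Test agent was given 15 min before morphine 5 mg/kg sc. Radiant-heat tail-flick latency was read 30–240 min after morphine and expressed as %MPE.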
row,Structure (SMILES),Activity
1,C=CCc1ccccc1O[C@@H](C)C1=NCCN1,inactive

# System: Mus musculus
# Assay: Reduction in morphine tolerance acquisition in CD1 mouse assessed as morphine analgesic effect incidence at 0.05 mg/kg, ip administered as single dose 15 mins before last morphine dosing on test day post morphine challenge by radiant heat tail flick test
# Format: functional
# Design: scale not given: the % may be the effect or the level left
# Details: route intraperitoneal
# Outline: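 Tolerance was induced in male CD-1 mice with morphine 10 mg/kg sc twice daily at 12 h intervals for 5 days. On day 5, test agent 0.05 mg/kg ip was given once, 15 min before the last morphine injection. Tail-flick antinociception was read 30 min after that injection and expressed as %MPE, with day 1 vs day 5 compared.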
row,Structure (SMILES),Activity
1,C=CCc1ccccc1O[C@@H](C)C1=NCCN1,22%

# System: Mus musculus
# Assay: Reduction in morphine dependence expression in CD1 mouse assessed as decrease in expression of naloxone-precipitated withdrawal syndrome at 0.05 mg/kg, ip administered as single dose […] on test day post morphine challenge […]
# Format: functional, organism-based
# Design: dose 0.05 mg/kg
# Details: not given
row,Structure (SMILES),Activity
1,C=CCc1ccccc1O[C@@H](C)C1=NCCN1,Active

# System: Mus musculus
# Assay: Toxicity in CD1 mouse assessed as effect on sleep duration at 0.05 mg/kg, ip by pentobarbital sodium induced sleep time assay
# Format: organism-based
# Design: dose 0.05 mg/kg, route intraperitoneal
# Details: in vivo
# Outline: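 Male CD-1 mice (n = 10 per group) were given test agent 0.05 mg/kg or vehicle, then sodium pentobarbital 50 mg/kg ip 15 min later. Sleep duration, the time from loss to regain of the righting reflex, was recorded in seconds. Mean ± SEM.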
row,Structure (SMILES),Activity
1,C=CCc1ccccc1O[C@@H](C)C1=NCCN1,Non-toxic

# System: Mus musculus
# Assay: Reduction in morphine tolerance acquisition in CD1 mouse assessed as morphine analgesic effect incidence at 0.05 mg/kg, ip bid administered 15 mins before last morphine dosing by radiant heat tail flick test
# Format: functional, organism-based
# Design: dose 0.05 mg/kg
# Details: not given
row,Structure (SMILES),Activity
1,C=CCc1ccccc1O[C@@H](C)C1=NCCN1,Active

# System: Mus musculus
# Assay: Reduction in morphine dependence expression in CD1 mouse assessed as decrease in expression of naloxone-precipitated withdrawal syndrome at 0.05 mg/kg, ip bid administered 15 mins before last morphine dosing […]
# Format: functional, organism-based
# Design: dose 0.05 mg/kg
# Details: not given
# Outline: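 In male CD-1 mice, morphine 10 mg/kg sc was given twice daily at 12 h intervals for 6 days, with test agent 0.05 mg/kg ip 15 min before each morphine dose. Jumping was counted, and somatic signs were scored as the sum of rearing, forepaw tremor and teeth chatter. Blind observers; mean ± SEM.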
row,Structure (SMILES),Activity
1,C=CCc1ccccc1O[C@@H](C)C1=NCCN1,Active

# Target: T3, Alpha-2B adrenergic receptor (Homo sapiens)
# Details: CHO
row,Structure (SMILES),pEC50
1,CC(Oc1ccccc1-c1ccsc1)C1=NCCN1 (racemic),inactive

# — ChEMBL document CHEMBL1275329, “Fruitful adrenergic α(2C)-agonism/α(2A)-antagonism combination to prevent and contrast morphine tolerance and dependence” (J Med Chem, 2010)
